Where two headings read alike, the source gives them in different places.

One may read the Kd as the concentration at which binding is half-saturated. By stoichiometry N is commonly meant a count of units in the complex or per binding partner.

The target of assay [1] is PaPAS (Pseudomonas aeruginosa Aer2 PAS domain). The following applies: read-out: Kd(CO), ref Garcia et al., 2017; cited from earlier work.
A further assay addresses VcAer2 [165–678]. Description: O2 and CO titrations of purified VcAer2 [165–678]. As to conditions: read-out: Kd(CO). In kind it is binding, Vibrio cholerae. An outline of the steps: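 Truncated receptor was expressed in E. coli BT3388 in LB Lennox with 0.5 µg ml−1 thiamine and 25 µg ml−1 ALA, induced with 600 µM IPTG, then Ni-NTA purified. Heme content was assessed on 5 µM purified protein. Kd(O2) and Kd(CO) came from linear interpolation between unliganded Fe2+ and liganded (Fe2+-O2, Fe2+-CO) absorption spectra. Averaged over 2–8 experiments and rounded to whole numbers.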

Assay [2] has as its system PAS2 [165–282] W276 mutant peptides. The assay is described as follows: Gas binding to purified PAS2 [165–282] W276 mutant peptides. More on the design: species or system Vibrio cholerae. The following applies: PAS2 peptides containing W276C, L and V.
For a further assay, the system named is PaAer2/BT3388 cells. As to conditions: PaAer2 in E. coli; ref Watts et al., 2011; cited from earlier work.
Another assay deals with VcAer2 PAS2 [165–282]. The assay is described as follows: O2 and CO titrations of purified PAS2 peptide. Format: binding, Vibrio cholerae. As to conditions: read-out: Kd(CO); PAS2 [165–282] peptide. An outline of the steps: (§1)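 PAS1 [38–157] or PAS2 [165–282] peptides came from E. coli BT3388 grown in LB Lennox with 0.5 µg ml−1 thiamine and 25 µg ml−1 ALA, induced with 600 µM IPTG and Ni-NTA purified. Heme-bound protein was quantified by pyridine hemochrome assay to standardize PAS-heme concentration. Kd(O2) and Kd(CO) were estimated by linear interpolation between unliganded Fe2+ and Fe2+-O2 or Fe2+-CO spectra. Averaged over 2–8 experiments, rounded to whole numbers.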

A further assay relates to VcAer2/BT3388 cells. The assay is described as follows: Behavioral assay. Format: cell-based, E. coli. As to conditions: full-length VcAer2; 200 µM or 1 mM IPTG; with or without 25 µg ml^−1 ALA. An outline of the steps: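 Full-length receptor expressed in chemoreceptorless E. coli BT3388 grown at 30 °C in tryptone broth with 0.5 µg ml−1 thiamine (± 25 µg ml−1 ALA). Induced at OD600 0.2–0.25 for 2 h with 200 µM or 1 mM IPTG. Gas perfusion chamber toggled between air (20.9% O2) and N2. For CO, 30 s N2 then 10 s CO (>99%). Percent tumbling scored for all motile cells per field at 800×. Repeated ≥2 times on ≥2 occasions.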

In assay [3] the test system is PAS1 [38–157] mutant peptides. The assay is described as follows: Gas binding to purified PAS1 [38–157] mutant peptides. More on the design: species or system Vibrio cholerae.
In a further assay the target is VcAer2 PAS1 [38–157]. The assay is described as follows: O2 and CO titrations of purified PAS1 peptide. Format: binding, Vibrio cholerae. The following applies: read-out: Kd(CO); PAS1 [38–157] peptide. An outline of the steps:
as §1

The target of assay [4] is V. cholerae Aer2 PAS1 [1–164] peptide (V. cholerae O1 JBK 70). Description: SEC. For orientation: Size exclusion chromatography separates by hydrodynamic size, large species first.
Assay [5] has as its target V. cholerae Aer2 PAS1 [38–157] peptide (V. cholerae O1 JBK 70). The assay is described as follows: SEC.
Assay [6] has the same target. Description: SEC. This is another data set of the same source.
For assay [7], the target named is V. cholerae Aer2 PAS2 [165–282] peptide (V. cholerae O1 JBK 70). Description: SEC.
Assay [8] has the same target. Description: SEC. This is another data set of the same source.
The target of assay [9] is V. cholerae Aer2 PAS 1–2 [1–282] peptide (V. cholerae O1 JBK 70). Description: SEC.

In the case of `[C-]#[O+]` [CO, carbon monoxide], the equilibrium dissociation constant (Kd) in assay [1] is 2 µM; on VcAer2 [165–678], 2 µM; on VcAer2 PAS2 [165–282] it was 5 µM; on VcAer2 PAS1 [38–157], 7 µM. In addition, the CO binding result in [2] is “bound CO”; in assay [3] (PAS1-Y119L/W151L), “bound heme and CO”. For the same compound, the “cells tumbling in the presence of gas” value in the assay with PaAer2/BT3388 cells is on record as ~ 98%. The “behavioral response to gas” value with VcAer2/BT3388 cells is listed as “did not respond”. Further, the “CO binding affinity relative to WT” value was “WT affinities” in [3] (PAS1-W151C, F, G, P, S, T and V); “WT affinities” in assay [3] (PAS1-W151L); “WT O2 and CO affinities” in [3] (PAS1-Y119L).
With “V. cholerae Aer2 PAS1 [1–164] peptide (domain or fragment)”, the stoichiometry N in [4] stood at 2.
As for “V. cholerae Aer2 PAS1 [38–157] peptide (domain or fragment)”, the stoichiometry N in assay [5] and in assay [6] was 2 each time.
For “V. cholerae Aer2 PAS2 [165–282] peptide (domain or fragment)”, the stoichiometry N in [7] and in assay [8] was 2 throughout.
Regarding “V. cholerae Aer2 PAS 1–2 [1–282] peptide (domain or fragment)”, the stoichiometry N in assay [9] is 2.

Source of the values: paper PMC6214802 (Molecular microbiology, 2018).
